Source: ChEMBL document CHEMBL3751816, “Design, synthesis and evaluation of acridine derivatives as multi-target Src and MEK kinase inhibitors for anti-tumor treatment” (Bioorg Med Chem, 2016)
Blank lines part the entries; values can stand above or below the compound they belong to. Activity calls are given as the source filed them. The calls are words filed in the database; no cut-off is given here.

What was measured:
K562 [1] = experiment: Cytotoxicity against human K562 cells after 48 hrs by MTT assay; format: functional, cell-based; details: K562, 48 h
Procedure, shortened: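 K562 cells in DMEM with 10% FBS, 37 °C, 5% CO2. Seeded at 7×10^5 cells/mL and held 12 h. Compounds in DMSO, diluted to final 0.01–50 µM (final DMSO below 1%), triplicate per concentration, 48 h. Then MTT 4 h at 37 °C, formazan dissolved in DMSO, absorbance read at 495 nm.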

HepG2 = experiment: Cytotoxicity against human HepG2 cells after 48 hrs by MTT assay; format: functional, cell-based; details: HepG2, 48 h
Procedure, shortened: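 HepG-2 cells in DMEM with 10% FBS, 37 °C, 5% CO2. Seeded at 5×10^5 cells/mL for 12 h, then medium removed. Compounds in DMSO diluted to final 0.01–50 µM (DMSO below 1%), triplicate per concentration, 48 h. MTT 4 h at 37 °C, formazan taken up in DMSO, A495 read.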

[2] = target: Proto-oncogene tyrosine-protein kinase Src (Homo sapiens) (UniProt P12931); experiment: Inhibition of Src (unknown origin) at 10 uM after 15 mins by luminescence assay
Sequence of Proto-oncogene tyrosine-protein kinase Src (Homo sapiens) (P12931 2-536 limits assumed): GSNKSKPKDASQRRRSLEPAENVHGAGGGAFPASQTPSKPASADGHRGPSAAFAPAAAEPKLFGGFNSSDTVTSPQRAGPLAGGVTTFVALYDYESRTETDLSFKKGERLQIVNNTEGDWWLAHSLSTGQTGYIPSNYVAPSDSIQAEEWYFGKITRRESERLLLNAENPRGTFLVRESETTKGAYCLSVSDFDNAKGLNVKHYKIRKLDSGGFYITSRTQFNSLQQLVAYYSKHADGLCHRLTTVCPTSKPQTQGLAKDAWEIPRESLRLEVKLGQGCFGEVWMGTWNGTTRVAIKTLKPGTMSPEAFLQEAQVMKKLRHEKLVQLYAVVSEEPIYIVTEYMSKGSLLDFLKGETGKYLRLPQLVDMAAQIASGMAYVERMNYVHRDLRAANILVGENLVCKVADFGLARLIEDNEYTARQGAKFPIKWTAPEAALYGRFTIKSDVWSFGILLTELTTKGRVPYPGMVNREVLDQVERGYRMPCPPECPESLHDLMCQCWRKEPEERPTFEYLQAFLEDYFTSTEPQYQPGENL
Procedure, shortened: (§1)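 Contract-run kinase assay. Enzyme, substrate, ATP and compound (10 µM, in 2.5% DMSO) mixed in pH 7.0 buffer: 50 mM HEPES/NaOH, 0.02% NaN3, 0.01% BSA, orthovanadate, 5 mM MgCl2, 1 mM DTT. Incubated 15 min at room temperature. Detection with streptavidin-XL665 plus TK antibody europium cryptate in KF/EDTA buffer. […]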

[3] = target: T1, Dual specificity mitogen-activated protein kinase kinase; MEK1/2 (Homo sapiens) (UniProt P36507+Q02750); experiment: Inhibition of MEK (unknown origin) at 10 uM after 15 mins by luminescence assay; procedure, shortened: as §1
T1 sequence (P36507 whole entry, looked up): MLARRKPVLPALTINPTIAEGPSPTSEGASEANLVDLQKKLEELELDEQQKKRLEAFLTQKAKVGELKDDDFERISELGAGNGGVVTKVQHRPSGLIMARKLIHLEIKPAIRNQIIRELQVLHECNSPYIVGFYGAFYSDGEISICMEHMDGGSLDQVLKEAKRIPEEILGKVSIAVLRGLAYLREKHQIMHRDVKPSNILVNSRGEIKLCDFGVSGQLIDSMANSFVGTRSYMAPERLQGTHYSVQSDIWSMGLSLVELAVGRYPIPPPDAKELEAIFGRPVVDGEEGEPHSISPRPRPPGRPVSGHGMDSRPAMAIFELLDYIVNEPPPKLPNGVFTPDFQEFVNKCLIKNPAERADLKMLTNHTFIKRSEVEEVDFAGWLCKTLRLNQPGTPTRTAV
T1 sequence (Q02750 whole entry, looked up): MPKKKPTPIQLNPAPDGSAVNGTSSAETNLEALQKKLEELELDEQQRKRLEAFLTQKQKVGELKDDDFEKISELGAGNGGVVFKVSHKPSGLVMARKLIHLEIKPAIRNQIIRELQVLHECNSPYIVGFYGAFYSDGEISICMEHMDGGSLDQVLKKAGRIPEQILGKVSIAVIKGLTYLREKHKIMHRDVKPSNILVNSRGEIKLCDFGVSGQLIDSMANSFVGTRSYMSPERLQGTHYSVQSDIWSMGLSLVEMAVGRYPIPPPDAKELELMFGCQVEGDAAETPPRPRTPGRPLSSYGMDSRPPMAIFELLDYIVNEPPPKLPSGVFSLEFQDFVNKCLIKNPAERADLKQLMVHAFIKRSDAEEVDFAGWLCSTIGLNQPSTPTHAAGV

Homo sapiens = organism: Homo sapiens; experiment: Inhibition of PI3K (unknown origin) at 10 uM after 15 mins by luminescence assay
[4] = target: Proto-oncogene tyrosine-protein kinase Src (Homo sapiens) (UniProt P12931); experiment: Inhibition of Src in human K562 cells assessed as decrease of ERK expression after 48 hrs by Western blot analysis; format: cell-based
Procedure, shortened: (§2)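 K562 cells treated at 0, 0.5, 2.5, 5 and 10 µM for 48 h at 37 °C. Lysed on ice 30 min in NP-40/HEPES pH 7.9 buffer with phosphatase and protease inhibitors, cleared at 12000 g. Bradford-normalized protein run on SDS–PAGE, transferred to PVDF, and probed for ERK and AKT.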

[5] = target: Proto-oncogene tyrosine-protein kinase Src (Homo sapiens) (UniProt P12931); experiment: Inhibition of Src in human K562 cells assessed as decrease of AKT expression after 48 hrs by Western blot analysis; format: cell-based; procedure, shortened: as §2
[6] = target: T1, Dual specificity mitogen-activated protein kinase kinase; MEK1/2 (Homo sapiens); experiment: Inhibition of MEK in human K562 cells assessed as decrease of ERK expression after 48 hrs by Western blot analysis; format: cell-based; procedure, shortened: as §2
[7] = target: T1, Dual specificity mitogen-activated protein kinase kinase; MEK1/2 (Homo sapiens); experiment: Inhibition of MEK in human K562 cells assessed as decrease of AKT expression after 48 hrs by Western blot analysis; format: cell-based; procedure, shortened: as §2
K562 [8] = experiment: Inhibition of PI3K in human K562 cells assessed as decrease of ERK expression after 48 hrs by Western blot analysis; format: cell-based; procedure, shortened: as §2
K562 [9] = experiment: Inhibition of PI3K in human K562 cells assessed as decrease of AKT expression after 48 hrs by Western blot analysis; format: cell-based; procedure, shortened: as §2
Calf thymus DNA = experiment: Binding affinity to calf thymus DNA at 10 uM by UV-vis spectrophotometric titration analysis; format: nucleic-acid assay; details: Bos taurus
K562 [10] = experiment: Induction of apoptosis in human K562 cells after 48 hrs by annexin V-FITC staining; format: functional, cell-based
K562 [11] = experiment: Induction of apoptosis in human K562 cells assessed as live cells at 0.5 uM after 48 hrs by annexin V-FITC staining (reference value: 96.49%); format: functional
K562 [12] = experiment: Induction of apoptosis in human K562 cells assessed as necrotic cells at 0.5 uM after 48 hrs by annexin V-FITC staining (reference value: 0.15%); format: functional
K562 [13] = experiment: Induction of apoptosis in human K562 cells assessed as late stage apoptotic cells at 0.5 uM after 48 hrs by annexin V-FITC staining (reference value: 0.23%); format: functional
K562 [14] = experiment: Induction of apoptosis in human K562 cells assessed as early stage apoptotic cells at 0.5 uM after 48 hrs by annexin V-FITC staining (reference value: 3.14%); format: functional
K562 [15] = experiment: Induction of apoptosis in human K562 cells assessed as live cells at 5 uM after 48 hrs by annexin V-FITC staining (reference value: 96.49%); format: functional
K562 [16] = experiment: Induction of apoptosis in human K562 cells assessed as necrotic cells at 5 uM after 48 hrs by annexin V-FITC staining (reference value: 0.15%); format: functional
K562 [17] = experiment: Induction of apoptosis in human K562 cells assessed as late stage apoptotic cells at 5 uM after 48 hrs by annexin V-FITC staining (reference value: 0.23%); format: functional
K562 [18] = experiment: Induction of apoptosis in human K562 cells assessed as early stage apoptotic cells at 5 uM after 48 hrs by annexin V-FITC staining (reference value: 3.14%); format: functional
K562 [19] = experiment: Induction of apoptosis in human K562 cells assessed as live cells at 10 uM after 48 hrs by annexin V-FITC staining (reference value: 96.49%); format: functional
K562 [20] = experiment: Induction of apoptosis in human K562 cells assessed as necrotic cells at 10 uM after 48 hrs by annexin V-FITC staining (reference value: 0.15%); format: functional
K562 [21] = experiment: Induction of apoptosis in human K562 cells assessed as late stage apoptotic cells at 10 uM after 48 hrs by annexin V-FITC staining (reference value: 0.23%); format: functional
K562 [22] = experiment: Induction of apoptosis in human K562 cells assessed as early stage apoptotic cells at 10 uM after 48 hrs by annexin V-FITC staining (reference value: 3.14%); format: functional
K562 [23] = experiment: Induction of apoptosis in human K562 cells assessed as early cleavage of caspase-3 at 10 uM after 48 hrs by Western blot analysis; format: functional, cell-based
Procedure, shortened: (§3)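 K562 cells treated 48 h at 37 °C. Lysed on ice 30 min (HEPES pH 7.9, KCl, EDTA, 0.1% NP-40, Na3VO4, NaF, protease inhibitors), then cleared at 12000 g, 4 °C. Protein measured by Bradford and equal amounts run on SDS–PAGE. Transferred to PVDF and immunoblotted for cleaved caspase-3, cleaved caspase-7 and cleaved PARP.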

K562 [24] = experiment: Induction of apoptosis in human K562 cells assessed as early cleavage of caspase-7 at 10 uM after 48 hrs by Western blot analysis; format: functional, cell-based; procedure, shortened: as §3
K562 [25] = experiment: Induction of apoptosis in human K562 cells assessed as early cleavage of PARP at 10 uM after 48 hrs by Western blot analysis; format: functional, cell-based; procedure, shortened: as §3

SMILES: COc1cccc(NC(=O)Nc2ccc(Nc3c4ccccc4nc4cc([N+](=O)[O-])ccc34)cc2)c1
IC50 (K562 [1]): 4.55 µM
IC50 (HepG2): 22.3 µM

SMILES: COc1ccc2nc3cc(Cl)ccc3c(Nc3ccc(NC(=O)Nc4ccccc4)cc3)c2c1
IC50 (K562 [1]): 3.42 µM
IC50 (HepG2): 9.56 µM

inhibition [2]: 59.7%
inhibition [3]: 43.2%
inhibition (Homo sapiens): 44.4%
inhibition [4]: Dose-dependent effect
inhibition [5]: Dose-dependent effect
inhibition [6]: Dose-dependent effect
inhibition [7]: Dose-dependent effect
Activity (Calf thymus DNA): 0.083 M⁻¹
SMILES: COc1ccc2c(Nc3ccc(NC(=O)Nc4ccccc4)cc3)c3ccccc3nc2c1
inhibition (K562 [8]): Dose-dependent effect
inhibition (K562 [9]): Dose-dependent effect
Activity (K562 [10]): Dose-dependent effect
Activity (K562 [11]): 96.6%
Activity (K562 [12]): 0.15%
Activity (K562 [13]): 0.1%
Activity (K562 [14]): 6.13%
Activity (K562 [15]): 85.42%
Activity (K562 [16]): 0.3%
Activity (K562 [17]): 0.23%
Activity (K562 [18]): 14.05%
Activity (K562 [19]): 37.83%
Activity (K562 [20]): 0.73%
Activity (K562 [21]): 6.45%
Activity (K562 [22]): 54.98%
IC50 (K562 [1]): 4.08 µM
IC50 (HepG2): 9.41 µM
Activity (K562 [23]): Active
Activity (K562 [24]): Active
Activity (K562 [25]): Active

SMILES: O=C(Nc1ccc(Nc2c3ccccc3nc3cc([N+](=O)[O-])ccc23)cc1)Nc1cccc(F)c1
IC50 (K562 [1]): 11.1 µM
IC50 (HepG2): > 25 µM

SMILES: CCc1ccc(NC(=O)Nc2ccc(Nc3c4ccccc4nc4cc([N+](=O)[O-])ccc34)cc2)cc1
IC50 (K562 [1]): 1.86 µM
IC50 (HepG2): 14.8 µM

SMILES: COc1ccc2nc3cc(Cl)ccc3c(Nc3ccccc3OC)c2c1
IC50 (K562 [1]): 5.8 µM
IC50 (HepG2): > 50 µM

SMILES: COc1ccccc1NC(=O)Nc1ccc(Nc2c3ccccc3nc3cc([N+](=O)[O-])ccc23)cc1
IC50 (K562 [1]): 4.51 µM
IC50 (HepG2): 19.4 µM

SMILES: COc1cccc2c(Nc3ccc(NC(=O)Nc4cccc(C(F)(F)F)c4)cc3)c3ccccc3nc12
IC50 (K562 [1]): 1.93 µM
IC50 (HepG2): 13.1 µM

SMILES: COc1ccc(NC(=O)Nc2ccc(Nc3c4ccccc4nc4cc([N+](=O)[O-])ccc34)cc2)cc1
IC50 (K562 [1]): 7.68 µM
IC50 (HepG2): > 25 µM

SMILES: COc1cccc2c(Nc3ccc(NC(=O)Nc4ccccc4)cc3)c3ccc([N+](=O)[O-])cc3nc12
IC50 (K562 [1]): 2.58 µM
IC50 (HepG2): 17.6 µM

SMILES: CCCCc1ccc(NC(=O)Nc2ccc(Nc3c4ccccc4nc4cc([N+](=O)[O-])ccc34)cc2)cc1
IC50 (K562 [1]): 1.23 µM
IC50 (HepG2): 14 µM

SMILES: O=C(Nc1ccc(Nc2c3ccccc3nc3cc([N+](=O)[O-])ccc23)cc1)Nc1cccc(C(F)(F)F)c1
IC50 (K562 [1]): 1.2 µM
IC50 (HepG2): > 25 µM

SMILES: O=C(Nc1ccc(Nc2c3ccccc3nc3cc([N+](=O)[O-])ccc23)cc1)Nc1cccc(Cl)c1
IC50 (K562 [1]): 13.9 µM
IC50 (HepG2): > 25 µM

SMILES: Cc1ccc(NC(=O)c2ccc(CN3CCN(C)CC3)cc2)cc1Nc1nccc(-c2cccnc2)n1 [IMATINIB]
IC50 (K562 [1]): 0.53 µM
IC50 (HepG2): > 25 µM

SMILES: O=C(Nc1ccccc1)Nc1ccc(Nc2c3ccccc3nc3cc([N+](=O)[O-])ccc23)cc1
IC50 (K562 [1]): 3.3 µM
IC50 (HepG2): 19.8 µM

SMILES: CCc1cccc(NC(=O)Nc2ccc(Nc3c4ccccc4nc4cc([N+](=O)[O-])ccc34)cc2)c1
IC50 (K562 [1]): 8.92 µM
IC50 (HepG2): 22.7 µM

SMILES: COc1ccc2nc3cc([N+](=O)[O-])ccc3c(Nc3ccc(NC(=O)Nc4ccccc4)cc3)c2c1
IC50 (K562 [1]): 3.79 µM
IC50 (HepG2): > 25 µM

SMILES: Cc1cccc(NC(=O)Nc2ccc(Nc3c4ccccc4nc4cc([N+](=O)[O-])ccc34)cc2)c1
IC50 (K562 [1]): 11.6 µM
IC50 (HepG2): > 25 µM

SMILES: COc1cccc2c(Nc3ccc(NC(=O)Nc4ccccc4)cc3)c3ccccc3nc12
IC50 (K562 [1]): 0.49 µM
IC50 (HepG2): 6.12 µM

SMILES: CCCc1ccc(NC(=O)Nc2ccc(Nc3c4ccccc4nc4cc([N+](=O)[O-])ccc34)cc2)cc1
IC50 (K562 [1]): 1.56 µM
IC50 (HepG2): 14.4 µM
